# Bioassay records (PubChem)
# A selection: hits, their analogues and other compounds. The true share with any hit is near 3.8%.
# CHO parental Ca: ATP-evoked calcium signal inhibitors, parental CHO, primary screen, counter-screen for OX1R antagonist project, cell-based, fluorescence, Fluo-8 calcium dye; parental CHO-K1, ATP-induced calcium, Fluo-8 fluorescence; inhibition, % at 5.6 µM; 0.63% of 330,000 active;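 active = inhibition above that plate's mean sample inhibition plus 3 SD, cut at about 26% in these data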
#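 Assay system: untransfected parental CHO cell line. Also added: ATP agonist challenge. Dosing: one dose, 5.6 µM nominal. Measured by: Fluo-8 fluorescence. Read-out: % inhibition. Benchmarks: ATP wells versus no-ATP DMSO wells. Repeats: no replicates.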
# OX1R antag-1: antagonists of human orexin 1 receptor (OX1R). Orexin/Hypocretin receptor type 1 (Homo sapiens), O43613. OX1R-expressing cells, FRET antagonist read-out. inhibition, % at 6.6 µM. 1.8% of 330,000 active. AID 485270, 2010; in the data active = inhibition mostly above about 38%, no sharp cut-off; inactive = mostly below about 40%
# MPTP block: mitochondrial permeability transition pore inhibitors, primary screen, biochemical, isolated mouse mitochondria, absorbance; 1.4% of 360,000 active; inhibition, % at 10 µM; Ca2+ swelling absorbance, 30 min; AID 602449, 2012;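 active = inhibition of 50% or more, scaled per plate between neutral and stimulator controls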
# GPR7 antag: GPR7 receptor antagonists, primary screen, cell-based, fluorescence, single concentration. GPR7-expressing cells, fluorescence antagonist assay. inhibition, % at 4.4 µM. 1.1% of 290,000 active; in the data active = inhibition above about 16%, passing the limit was not always enough;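 also: cells stimulated with the agonist NPW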
# Target sequence (P48145 whole entry, looked up): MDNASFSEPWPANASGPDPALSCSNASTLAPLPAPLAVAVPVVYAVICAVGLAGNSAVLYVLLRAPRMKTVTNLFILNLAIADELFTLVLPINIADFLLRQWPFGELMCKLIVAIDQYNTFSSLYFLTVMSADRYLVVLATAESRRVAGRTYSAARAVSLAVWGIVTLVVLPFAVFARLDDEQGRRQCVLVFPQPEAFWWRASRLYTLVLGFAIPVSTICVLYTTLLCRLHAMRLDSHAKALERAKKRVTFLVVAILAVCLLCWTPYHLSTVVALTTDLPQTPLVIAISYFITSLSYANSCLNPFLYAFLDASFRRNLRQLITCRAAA
# OX1R antag-2: OX1R (HCRTR1) antagonists, primary screen, fluorescence, CHO/OX1R cells, Fluo-8 calcium, orexin A | inhibition, % at 5 µM | 0.43% of 330,000 active | AID 434989, 2010 | Orexin/Hypocretin receptor type 1 (Homo sapiens), O43613 | Fluo-8 calcium fluorescence;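 active = inhibition above its plate's threshold, mean inhibition of all tested compounds on the plate plus 3 SD, cut at about 37% in these data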
# Hits are given with their value; n = inactive; x = no result given.
SMILES,CHO parental Ca,OX1R antag-1,MPTP block,GPR7 antag,OX1R antag-2
COc1ccc(/C=N/NC(=O)c2cc3cc(OC)c(OC)cc3[nH]2)cc1,n,n,n,n,n
CCOc1ccccc1CNS(=O)(=O)c1ccc2[nH]c(=O)sc2c1,n,n,n,21,n
CCCn1c(C)cc(C(=O)COC(=O)CN=C2NS(=O)(=O)c3ccccc32)c1C,n,n,n,n,n
COc1ccccc1CNn1c(-c2cccc(C)c2)nc2ccccc2c1=O,n,51,n,n,n
Cc1ccc(SCC(=O)N(Cc2nc(-c3ccccc3)no2)C(C)C)cc1,46,n,n,n,n
CC(Sc1ccccc1)C(=O)N1CCN(S(=O)(=O)c2ccccc2F)CC1 (stereo not given),n,n,n,n,n
Oc1ccccc1-c1nc2c3ccccc3c3ccccc3c2[nH]1,n,n,n,n,n
O=C(NCc1ccco1)c1ccc(-c2ccc(F)c(F)c2)c2ccoc12,x,x,n,x,x
O=S(=O)(NCc1ccc2c(c1)OCO2)c1ccc2oc3ccccc3c2c1,n,52,n,n,n
COC(=O)c1c(NC(=O)CN2C(=O)C(=O)N(CC(C)C)C2=O)sc(C)c1C,n,n,n,n,n
Nc1sc(-c2ccccc2)cc1C(=O)NCCc1c[nH]c2ccccc12,x,x,n,x,x
O=S(=O)(c1ccccc1)N1CCN(c2ccnc3cc(Cl)ccc23)CC1,89,n,n,n,n
Cc1ccc(C)c(S(=O)(=O)N2CCCOC2CNC(=O)C(=O)NCCc2ccco2)c1 (stereo not given),n,63,n,n,n
O=C(CCCc1c[nH]c2ccccc12)NCCc1c[nH]c2ccccc12,n,49,n,n,n
CN(C)c1nc(C=C(C#N)C#N)c(Cl)n1-c1ccc(F)cc1,x,x,n,n,x
COc1ccc(C(=O)O)cc1S(=O)(=O)NC(C)C12CC3CC(CC(C3)C1)C2 (stereo not given),34.4,n,n,x,44.7
CCOCCCNc1ccc(N2C(=O)C3CCCCC3C2=O)cc1[N+](=O)[O-] (stereo not given),n,n,n,n,n
CC(=O)NC(c1ccccc1)c1nc(-c2cnc3ccccc3c2)cs1 (stereo not given),x,x,n,x,x
COc1ccc2cc3[n+](cc2c1O)CCc1cc2c(cc1-3)OCO2,x,x,n,x,x
CCn1c(O)c(N=NC(=O)c2cccs2)c2ccccc21,n,76,n,n,n
Cc1occc1C(=O)N/N=C/c1ccc(Cl)c([N+](=O)[O-])c1,n,64,n,n,n
Cc1ccccc1OCC(=O)N(Cc1nc(-c2ccccc2)no1)C(C)C,n,62,n,n,n
O=C(N1CCCCCC1)N1CCN(S(=O)(=O)c2cccc([N+](=O)[O-])c2)CC1,n,52,n,n,n
O=C(Nc1cccc(NC(=O)c2nccc3ccccc23)c1)c1ccco1,n,54,n,x,n
Cc1ccc(NC(=O)CSc2nnc3ccc(-c4cccnc4)nn23)cc1,n,n,n,x,n
SMILES,CHO parental Ca,OX1R antag-1,MPTP block,GPR7 antag,OX1R antag-2
CSc1nc(O)cc(=O)n1-c1ccc(F)cc1,n,n,n,n,n
S=C(NCCCN1CCOCC1)Nc1cccc(-c2nnc3n2CCCCC3)c1,n,n,n,n,n
CCOC(=O)N1CCN(C(=O)C2CCN(C(=O)c3ccc(C(C)(C)C)cc3)CC2)CC1,n,n,n,n,n
C/C(=N\Nc1ccc(S(N)(=O)=O)cc1[N+](=O)[O-])c1ccco1,n,41,n,n,n
COC(C(=O)Nc1ccc(F)cc1)c1ccccc1 (stereo not given),n,n,n,n,n
CCc1ccc(OCC(=O)Nc2ccc(S(=O)(=O)Nc3cc(C)on3)cc2)c(Br)c1,n,n,n,n,n
O=C1C=C(Nc2cccc3cccnc23)c2ccccc2C1=O,n,64,n,n,n
Cc1nc2ccccn2c(=O)c1NC(=O)c1cccc2ccccc12,n,n,n,x,n
CCOC(=O)c1c(NC(=O)c2ccc(S(=O)(=O)N3CCOCC3)cc2)sc2c1CCN(C)C2,n,n,n,n,n
Cc1ccnc(Sc2ccc([N+](=O)[O-])cc2[N+](=O)[O-])n1,n,67.5,n,n,n
COc1cccc(/C=C/C(=O)Nc2cccc(C(C)=O)c2)c1OC,n,n,n,n,n
C(=N\n1c2ccccc2c2ccccc21)/c1ccccc1,n,n,n,n,n
CNC(=O)c1ccsc1NC(=O)c1sc2ccccc2c1Cl,n,56,n,n,n
COC(=O)C1=C(C)NC2=C(C(=O)CC(C)(C)C2)C1c1cnn(C)c1C (stereo not given),n,n,n,n,n
COCCNc1nc(NCCN2CCNC2=O)c2sccc2n1,x,x,n,x,x
Cc1cccc(-n2ncc3c2CCCC3NC(=O)c2cccs2)c1C (stereo not given),x,x,n,x,x
COc1cccc(OC)c1OCCCOc1ccc([N+](=O)[O-])cc1Cl,n,n,n,17,n
COCCNc1nnc(SCC(=O)c2c[nH]c3ccccc23)s1,n,n,n,n,n
COc1ccc(N2CCN(C(=O)c3ccc(NS(=O)(=O)c4ccc(F)c(F)c4)cc3)CC2)cc1,40,n,n,n,n
COc1cc(NC(=O)c2ccccc2OCc2ccccc2)cc(OC)c1OC,n,44.5,n,n,n
COc1cccc2nc3cc(C)c(C)cc3nc12,n,68.0,n,n,n
CN1CCN(CCC(=O)N/N=C/c2cc([N+](=O)[O-])ccc2OC(F)F)CC1,n,n,n,n,n
CC(C)(CC(=O)N1CCN(c2ccc(Cl)cc2)CC1)CC1=NS(=O)(=O)c2ccccc2N1,75,n,n,n,n
O=[N+]([O-])c1ccc(N2CCCC2)nc1,n,42.0,n,n,n
Cc1ccccc1-n1c(=O)c(C#N)cc2c(=O)n3ccccc3nc21,n,49,n,n,n
SMILES,CHO parental Ca,OX1R antag-1,MPTP block,GPR7 antag,OX1R antag-2
Cc1cc(NC(=O)CSc2nc(-c3ccccc3Cl)nc3c2c(=O)n(C)c(=O)n3C)no1,n,n,n,n,n
Cc1cccc(NS(=O)(=O)c2ccc(NC(=O)CN(c3cc([N+](=O)[O-])ccc3C)S(C)(=O)=O)cc2)c1,n,n,n,66,n
N#CCNC(=O)C1c2ccccc2Oc2ccccc21,n,n,n,n,n
CC(=O)Nc1ccc(S(=O)(=O)N2CCN=C2SCc2ccc([N+](=O)[O-])cc2)cc1,33,n,n,n,n
COc1ccc(CCNC(=O)COc2ccc(S(=O)(=O)N3CCOCC3)cc2)cc1OC,n,49,n,n,n
CCOC(=O)Cn1c(-c2ccccc2)nc2ccccc2c1=O,n,75,n,n,n
Cc1ccc(CNS(=O)(=O)c2c(C)[nH]c(=O)[nH]c2=O)cc1,x,x,n,n,x
